“And” between values parts separate entries of the source, which are not always exact repeats. Equal entries are not always repeated. Where two headings read alike, the source gives them in different places.
Tests used:
FGFR1 = FGFR1 (Homo sapiens, UniProt P11362); assay: Kinase inhibition assay; type: biochemical; conditions: for inhibition at 0.01 µM / inhibition at 0.1 µM / inhibition at 1 µM: read-out: FGFR1 inhibition rate (%)
SNU16 cancer cell lines = assay: Cell proliferation assay; type: cell-based
[1] = Whole blood stability assay; type: in vitro ADME, BALB/c nude mice; conditions: BALB/c nude, mouse, fresh whole blood
Method in brief: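 Fresh BALB/c nude mouse blood was prewarmed 10 min at 37 °C, then spiked with test compound from a DMSO working solution. Aliquots taken at 0, 0.5, 1, 2 and 5 h were quenched with acetonitrile, centrifuged, and the supernatant diluted in acetonitrile/water. Remaining parent was quantified by UPLC–MS/MS (MRM). GSH adduct was monitored in negative-mode MRM (product ion m/z 272). Triplicates.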

NCI-H1581 xenograft = assay: In vivo antitumor activity, NCI-H1581 xenograft mouse model; parameters: species or system nude mice (BALB/c); conditions: 12.5 mg/kg, 20 days
BaF3/TEL-FGFR1 cell = assay: Cell proliferation assay, BaF3/TEL-FGFR1; type: cell-based; conditions: read-out: BaF3/TEL-FGFR1 IC50
KG1 cells = assay: Cell proliferation assay, KG1; type: cell-based; conditions: read-out: KG1 IC50; FGFR1OP2-FGFR1 (FGFR1-translocated)
UMUC14 cells = assay: Cell proliferation assay, UMUC14; type: cell-based; conditions: read-out: UMUC14 IC50; FGFR3 mutation
H1581 cells = assay: Cell proliferation assay, H1581; type: cell-based; conditions: read-out: H1581 IC50; FGFR1 amplification
BaF3/TEL-KDR cell = assay: Cell proliferation assay, BaF3/TEL-KDR; type: cell-based; conditions: read-out: BaF3/TEL-KDR IC50
[2] = Homo sapiens, SNU-16, read-out: SNU16 IC50

Chain of FGFR1 (P11362 22-822): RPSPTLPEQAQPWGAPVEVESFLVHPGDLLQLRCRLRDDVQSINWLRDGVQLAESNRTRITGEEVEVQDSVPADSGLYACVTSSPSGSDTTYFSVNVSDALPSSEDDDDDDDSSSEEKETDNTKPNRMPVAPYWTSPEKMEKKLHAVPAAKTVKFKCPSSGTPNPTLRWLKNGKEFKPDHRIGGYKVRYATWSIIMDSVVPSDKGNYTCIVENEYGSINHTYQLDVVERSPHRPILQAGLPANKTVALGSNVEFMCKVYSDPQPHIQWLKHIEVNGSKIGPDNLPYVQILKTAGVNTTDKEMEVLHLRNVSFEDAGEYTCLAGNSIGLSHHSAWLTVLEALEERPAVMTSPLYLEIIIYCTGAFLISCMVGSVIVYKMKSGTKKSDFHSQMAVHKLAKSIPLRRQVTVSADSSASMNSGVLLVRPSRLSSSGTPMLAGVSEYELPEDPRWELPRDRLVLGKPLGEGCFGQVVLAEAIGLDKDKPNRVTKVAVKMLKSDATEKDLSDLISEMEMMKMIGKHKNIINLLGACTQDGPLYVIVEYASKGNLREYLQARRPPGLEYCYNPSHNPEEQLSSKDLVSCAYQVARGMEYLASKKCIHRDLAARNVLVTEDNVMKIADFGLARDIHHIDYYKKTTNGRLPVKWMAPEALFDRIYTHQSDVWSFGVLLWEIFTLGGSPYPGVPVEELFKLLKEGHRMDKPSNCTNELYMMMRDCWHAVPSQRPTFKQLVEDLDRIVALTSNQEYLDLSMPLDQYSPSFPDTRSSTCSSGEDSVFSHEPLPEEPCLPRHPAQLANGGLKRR

## Nc1n[nH]c(=O)c2nn(-c3ccccc3)c(-c3ccco3)c12 [Compound 6]
FGFR1
  inhibition at 0.01 µM: 18.6%
  inhibition at 0.1 µM: 19.6%
  inhibition at 1 µM: 22.9%

## Nc1n[nH]c(=O)c2nn(-c3ccccc3)c(-c3ccccc3)c12 [Compound 7]
FGFR1
  inhibition at 0.01 µM: 22.9%
  inhibition at 0.1 µM: 20.4%
  inhibition at 1 µM: 19.9%

## COc1ccc2c(C)c(-c3c4c(N)n[nH]c(=O)c4nn3-c3ccccc3)oc2c1 [Compound 8d]
FGFR1
  IC50: 67.7 ± 3.9 nM

## COc1ccc2oc(-c3c4c(N)n[nH]c(=O)c4nn3-c3ccccc3)c(C)c2c1 [Compound 8f]
FGFR1
  IC50: 77.5 ± 14.7 nM

## Cc1c(-c2c3c(N)n[nH]c(=O)c3nn2-c2ccccc2)oc2cc(Cl)ccc12 [Compound 8i]
FGFR1
  inhibition at 0.1 µM: 64.2%
SNU16 cancer cell lines; Homo sapiens, SNU-16, read-out: SNU16 proliferation inhibition
  inhibition at 1 µM: 49.7%

## Cc1c(-c2c3c(N)n[nH]c(=O)c3nn2-c2ccccc2)oc2ccc(Cl)cc12 [Compound 8j]
FGFR1
  IC50: 56.4 ± 15.8 nM

## Cc1c(-c2c3c(N)n[nH]c(=O)c3nn2-c2ccccc2)oc2ccc(Br)cc12 [Compound 8m]
FGFR1
  IC50: 66.8 ± 16.5 nM
SNU16 cancer cell lines; [2]
  IC50: > 1000 nM

## Cc1c(-c2c3c(N)n[nH]c(=O)c3nn2-c2ccccc2)oc2c(Cl)cccc12 [Compound 8p]
FGFR1
  inhibition at 0.1 µM: 38.1%

## CC(=O)Nc1ccc(-n2nc3c(=O)[nH]nc(N)c3c2-c2oc3ccc(C)cc3c2C)cc1 [Compound 9j]
FGFR1
  inhibition at 0.1 µM: 76.4%

## Cc1ccc2oc(-c3c4c(N)n[nH]c(=O)c4nn3-c3ccc(CNC(=O)OCc4ccccc4)cc3)c(C)c2c1 [Compound 9m]
FGFR1
  IC50: 13.8 ± 1.3 nM

## CCC(=O)Nc1ccc(-n2nc3c(=O)[nH]nc(N)c3c2-c2oc3ccc(C)cc3c2C)cc1 [Compound 9o]
FGFR1
  inhibition at 0.1 µM: 66.2%

## Cc1ccc2oc(-c3c4c(N)n[nH]c(=O)c4nn3Cc3ccc([N+](=O)[O-])cc3)c(C)c2c1 [Compound 9w]
FGFR1
  inhibition at 0.1 µM: 16.9%

## CCCCNc1cc(F)c(-n2nc3c(=O)[nH]nc(N)c3c2-c2oc3ccc(C)cc3c2C)c(F)c1 [Compound 9z]
FGFR1
  inhibition at 0.1 µM: 73.9%
SNU16 cancer cell lines; [2]
  IC50: > 1000 nM

## C/C=C/C(=O)Nc1ccc(-n2nc3c(=O)[nH]nc(N)c3c2-c2oc3ccc(C)cc3c2C)cc1 [Compound 10b]
[1]
  half-life at 1 μmol/L: 71.2 h

## C=CC(=O)Nc1cccc(-n2nc3c(=O)[nH]nc(N)c3c2-c2oc3ccc(C)cc3c2C)c1 [Compound 10l]
SNU16 cancer cell lines; [2]
  IC50: 660 ± 322 nM

## AZD4547
NCI-H1581 xenograft
  TGI (tumor weight inhibition rate at the treatment endpoint): 65.6%
BaF3/TEL-FGFR1 cell
  IC50: 0.5 nM
KG1 cells
  IC50: 3.7 ± 0.6 nM
UMUC14 cells
  IC50: 6.4 ± 1.3 nM
SNU16 cancer cell lines; read-out: SNU16 IC50, FGFR2 amplification SNU16 cell line
  IC50: 3.7 nM and 5 nM
H1581 cells
  IC50: 59.8 ± 8.1 nM
BaF3/TEL-KDR cell
  IC50: 417 ± 10 nM

— article PMC7982429 (Acta Pharmaceutica Sinica. B, 2020)
